From ChEMBL document CHEMBL1143074, “Symplocamide A, a potent cytotoxin and chymotrypsin inhibitor from the marine Cyanobacterium Symploca sp” (J Nat Prod, 2008)
Activity calls are given as the source filed them. The rule behind the calls is not given here.

Legend:
[1] = Inhibition of trypsin at 10 uM
[2] = Inhibition of chymotrypsin
How it was run: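 Spectrophotometric assay: 0.0025 mg/mL chymotrypsin (0.0086 U) with 0.53 mM BTEE in 38 mM Tris-HCl pH 7.8, 53 mM CaCl2, 0.5 mM HCl and 32% MeOH at 25 °C. Inhibitor (from MeOH dilutions, final 6.25 × 10-5 to 7.5 × 10^-9 M) was equilibrated with substrate before enzyme addition. Absorbance at 256 nm was followed for 5 min, and the 0.5–1.5 min interval was analyzed.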

| Activity [1] | IC50 [2] | Structure (SMILES) |
| --- | --- | --- |
| inactive | 400 nM | CC[C@H](C)[C@@H]1NC(=O)[C@H](Cc2ccccc2)N(C)C(=O)[C@H](C(C)C)N2C(=O)[C@H](CC[C@H]2O)NC(=O)[C@H](CC2C=CC(O)CC2)NC(=O)[C@@H](NC(=O)[C@@H](N)CCC(=O)O)[C@@H](C)OC1=O (stereo partly specified) [MICROPEPTIN 88A] |
| inactive | 4500 nM | CCCC(=O)N[C@@H](Cc1ccccc1)C(=O)N[C@@H](CCC(=O)O)C(=O)N[C@@H]1C(=O)N[C@@H](Cc2ccc(O)cc2)C(=O)N[C@H]2CC[C@@H](O)N(C2=O)[C@@H](C(C)C)C(=O)N(C)[C@@H](Cc2ccccc2)C(=O)N[C@@H]([C@@H](C)CC)C(=O)O[C@@H]1C [MICROPEPTIN 88C] |
| inactive | 8960 nM | CCCC(=O)N[C@@H](Cc1ccccc1)C(=O)N[C@@H](CCC(=O)O)C(=O)N[C@@H]1C(=O)N[C@@H](CC2C=CC(O)CC2)C(=O)N[C@H]2CC[C@@H](O)N(C2=O)[C@@H](C(C)C)C(=O)N(C)[C@@H](Cc2ccccc2)C(=O)N[C@@H]([C@@H](C)CC)C(=O)O[C@@H]1C (stereo partly specified) [MICROPEPTIN 88D] |
| inactive | 4900 nM | CCCC(=O)N[C@@H](Cc1ccccc1)C(=O)N[C@@H](CCC(=O)O)C(=O)N[C@@H]1C(=O)N[C@@H](CC(C)C)C(=O)N[C@H]2CC[C@@H](O)N(C2=O)[C@@H](C(C)C)C(=O)N(C)[C@@H](Cc2ccccc2)C(=O)N[C@@H]([C@@H](C)CC)C(=O)O[C@@H]1C [MICROPEPTIN 88E] |
| inactive | 3020 nM | CCCC(=O)N[C@@H](Cc1ccccc1)C(=O)N[C@@H](CCC(=O)OC)C(=O)N[C@@H]1C(=O)N[C@@H](Cc2ccc(O)cc2)C(=O)N[C@H]2CC[C@@H](O)N(C2=O)[C@@H](C(C)C)C(=O)N(C)[C@@H](Cc2ccccc2)C(=O)N[C@@H]([C@@H](C)CC)C(=O)O[C@@H]1C [MICROPEPTIN 88F] |
| inactive | 1300 nM | CC[C@H](C)[C@@H]1NC(=O)[C@H](Cc2ccccc2)N(C)C(=O)[C@H](C(C)C)N2C(=O)[C@H](CC[C@H]2O)NC(=O)[C@H](Cc2ccc(O)cc2)NC(=O)[C@@H](NC(=O)[C@H](CCC(=O)O)NC(=O)[C@H](Cc2ccc(O)cc2)NC(C)=O)[C@@H](C)OC1=O [MICROPEPTIN 88Y] |
| inactive | 2400 nM | CCCCCC(=O)N[C@@H](CC(=O)O)C(=O)N[C@@H]1C(=O)N[C@@H](Cc2ccc(O)cc2)C(=O)N[C@H]2CC[C@@H](O)N(C2=O)[C@@H]([C@@H](C)CC)C(=O)N(C)[C@@H](Cc2ccc(O)cc2)C(=O)N[C@@H](C(C)C)C(=O)O[C@@H]1C [MICROPEPTIN SD979] |
| inactive | 3130 nM | CCCCCC(=O)N[C@@H](CC(=O)O)C(=O)N[C@@H]1C(=O)N[C@@H](Cc2ccc(O)cc2)C(=O)N[C@H]2CC[C@@H](O)N(C2=O)[C@@H]([C@@H](C)CC)C(=O)N(C)[C@@H](Cc2c[nH]c3ccccc23)C(=O)N[C@@H](C(C)C)C(=O)O[C@@H]1C [MICROPEPTIN SD1002] |
| inactive | 4400 nM | CC[C@H](C)[C@@H]1NC(=O)[C@H](Cc2ccc(O)cc2)N(C)C(=O)[C@H](CC(C)C)N2C(=O)[C@H](CC[C@H]2O)NC(=O)[C@H](CCC(N)=O)NC(=O)[C@@H](NC(=O)[C@@H](O)Cc2ccc(O)cc2)[C@@H](C)OC1=O [MICROPEPTIN SF909] |

More lines, now with the values behind:

| Structure (SMILES) | Activity [1] | IC50 [2] |
| --- | --- | --- |
| CC[C@H](C)[C@@H]1NC(=O)[C@H](Cc2ccc(O)cc2)N(C)C(=O)[C@H]([C@@H](C)CC)N2C(=O)C(CCC2O)NC(=O)[C@H](CC(C)C)NC(=O)[C@@H]2C(OC1=O)C(C)CN2C(=O)[C@H](CCC(N)=O)NC(C)=O (stereo in doubt; form 1) | inactive |  |
| CC[C@H](C)[C@@H]1NC(=O)[C@H](Cc2ccc(O)cc2)N(C)C(=O)[C@H]([C@@H](C)CC)N2C(=O)C(CCC2O)NC(=O)[C@H](CC(C)C)NC(=O)[C@@H]2C(OC1=O)C(C)CN2C(=O)[C@H](CCC(N)=O)NC(C)=O (stereo in doubt; form 1) [NOSTOPEPTIN B] |  | 1730 nM |
| CC(=O)N[C@@H](CCC(N)=O)C(=O)N[C@@H]1C(=O)N[C@@H](CC(C)C)C(=O)N[C@H]2CC[C@@H](O)N(C2=O)[C@@H](Cc2ccccc2)C(=O)N(C)[C@@H](Cc2ccc(O)c(Cl)c2)C(=O)N[C@@H](C(C)C)C(=O)O[C@H]1C [CYANOPEPTOLIN 954] | inactive | 40 nM |
| CCCCCC(=O)N[C@@H](CC(=O)O)C(=O)N[C@@H]1C(=O)N[C@@H](Cc2ccc(O)cc2)C(=O)N[C@H]2CC[C@@H](O)N(C2=O)[C@@H](CC(C)C)C(=O)N(C)[C@@H](Cc2ccccc2)C(=O)N[C@@H](C(C)C)C(=O)O[C@@H]1C [CYANOPEPTOLIN 963A] | inactive | 900 nM |
| CC(C)C[C@@H]1NC(=O)[C@@H](NC(=O)[C@@H](NC(=O)[C@H](C)NC(=O)[C@H](CCCc2ccc(O)cc2)NC(=O)[C@H](O)CO)C(C)C)[C@@H](C)OC(=O)[C@H](C(C)C)NC(=O)[C@H](Cc2ccc(O)c(Br)c2)N(C)C(=O)[C@H]([C@@H](C)O)N2C(=O)[C@H](CC[C@H]2O)NC1=O [LARGAMIDE D] | inactive | 10000 nM |
| CC(C)C[C@@H]1NC(=O)[C@@H](NC(=O)[C@@H](NC(=O)[C@@H](C)NC(=O)[C@H](CCCc2ccc(O)cc2)NC(=O)[C@H](O)CO)C(C)C)[C@@H](C)OC(=O)[C@H](C(C)C)NC(=O)[C@H](Cc2ccc(O)c(Cl)c2)N(C)C(=O)[C@H]([C@@H](C)O)N2C(=O)[C@H](CC[C@H]2O)NC1=O [LARGAMIDE E] | inactive | 10000 nM |
| CC(C)[C@H](NC(=O)[C@@H](C)NC(=O)[C@H](CCCc1ccc(O)cc1)NC(=O)[C@H](O)CO)C(=O)N[C@@H]1C(=O)N[C@@H](Cc2ccc(O)cc2)C(=O)N[C@H]2CC[C@@H](O)N(C2=O)[C@@H]([C@@H](C)O)C(=O)N(C)[C@@H](Cc2ccc(O)c(Br)c2)C(=O)N[C@@H](C(C)C)C(=O)O[C@@H]1C [LARGAMIDE F] | inactive | 4000 nM |
| C/C=C1\NC(=O)[C@@H](NC(=O)[C@H](CCc2ccc(O)cc2)NC(=O)[C@H](C)NC(=O)[C@H](O)COS(=O)(=O)O)[C@@H](C)OC(=O)[C@H](C(C)C)NC(=O)[C@H](Cc2ccc(O)cc2)N(C)C(=O)[C@H](Cc2ccccc2)N2C(=O)[C@H](CC[C@H]2O)NC1=O [LYNGBYASTATIN 4] | inactive |  |
| CCCCCC(=O)NCC(=O)N[C@H](C(=O)N[C@@H]1C(=O)N[C@@H](CCC(N)=O)C(=O)N[C@H]2CC[C@@H](O)N(C2=O)[C@@H](Cc2ccccc2)C(=O)N(C)[C@@H](Cc2c[nH]c3ccccc23)C(=O)N[C@@H](C(C)C)C(=O)O[C@@H]1C)[C@@H](C)O [MICROPEPTIN 103] | inactive | 960 nM |
| CCCCCC(=O)N[C@@H](CCC(N)=O)C(=O)N[C@@H]1C(=O)N[C@@H](Cc2ccc(O)cc2)C(=O)N[C@H]2CC[C@@H](O)N(C2=O)[C@@H](Cc2ccccc2)C(=O)N(C)[C@@H](Cc2ccc(O)cc2)C(=O)N[C@@H](C(C)C)C(=O)O[C@@H]1C [MICROPEPTIN T1] | inactive | 2850 nM |
| CC[C@H](C)[C@@H]1NC(=O)[C@H](Cc2ccc(O)cc2)N(C)C(=O)[C@H](Cc2ccccc2)N2C(=O)[C@H](CC[C@H]2O)NC(=O)[C@H](Cc2ccccc2)NC(=O)[C@@H](NC(=O)[C@@H](O)COP(=O)(O)O)[C@@H](C)OC1=O [MICROPEPTIN T 20] |  | 2.5 nM |
| CCCC(=O)N[C@@H](CCC(N)=O)C(=O)N1CC(C)C2OC(=O)[C@H]([C@@H](C)CC)NC(=O)[C@H](Cc3ccc(O)cc3)N(C)C(=O)[C@H]([C@@H](C)CC)N3C(=O)C(CCC3O)NC(=O)[C@H](CC(C)C)NC(=O)[C@H]21 (stereo partly specified) [NOSTOPEPTIN A] | inactive | 1470 nM |
| CC(=O)N[C@@H](CCC(N)=O)C(=O)N[C@@H]1C(=O)N[C@@H](CC(C)C)C(=O)N[C@H]2CC[C@@H](O)N(C2=O)[C@@H](Cc2ccccc2)C(=O)N(C)[C@@H](Cc2ccc(O)cc2)C(=O)N[C@@H](C(C)C)C(=O)O[C@@H]1C [NOSTOPEPTIN BN920] | inactive | 110 nM |
| CC[C@H](C)[C@@H]1NC(=O)[C@H](Cc2ccc(O)cc2)N(C)C(=O)[C@H](CC(C)C)N2C(=O)[C@H](CC[C@H]2O)NC(=O)[C@H](CC(C)C)NC(=O)[C@@H]2[C@@H](OC1=O)C(C)CN2C(=O)[C@H](CCC(N)=O)NC(C)=O (stereo partly specified) [NOSTOPEPTIN E] | inactive | 3600 nM |
| CC[C@@H](C)[C@@H]1NC(=O)[C@H](Cc2ccc(OC)cc2)N(C)C(=O)[C@H]([C@@H](C)CC)N2C(=O)[C@H](CC[C@H]2O)NC(=O)[C@H](CCc2ccc(OC)cc2)NC(=O)[C@@H](NC(=O)[C@H](CCc2ccc(O)cc2)NC(=O)[C@@H](COS(=O)(=O)O)OC)[C@@H](C)OC1=O [OSCILLAPEPTIN B] |  | 1780 nM |
| CC[C@@H](C)[C@@H]1NC(=O)[C@H](Cc2ccccc2)N(C)C(=O)[C@H]([C@@H](C)CC)N2C(=O)[C@H](CC[C@H]2OC)NC(=O)[C@H](CC2C=CC(O)C=C2)NC(=O)[C@@H](NC(=O)[C@@H](CCc2ccc(O)cc2)NC(=O)[C@@H](CO)OC)[C@@H](C)OC1=O (stereo partly specified) [OSCILLAPEPTIN C] |  | 2820 nM |
| CC[C@H](C)[C@@H]1NC(=O)[C@H](Cc2ccccc2)N(C)C(=O)[C@H]([C@@H](C)CC)N2C(=O)[C@H](CC[C@H]2O)NC(=O)[C@H](C[C@H]2C=C[C@H](O)CC2)NC(=O)[C@@H](NC(=O)[C@H](CCc2ccc(O)cc2)NC(=O)[C@@H](COS(=O)(=O)O)OC)[C@@H](C)OC1=O [OSCILLAPEPTIN D] |  | 1950 nM |
| CC[C@@H](C)[C@@H]1NC(=O)[C@H](Cc2ccccc2)N(C)C(=O)[C@H]([C@@H](C)CC)N2C(=O)[C@H](CC[C@H]2O)NC(=O)[C@H](CCc2ccc(O)cc2)NC(=O)[C@@H](NC(=O)[C@@H](CCc2ccc(O)cc2)NC(=O)[C@@H](COS(=O)(=O)O)OC)[C@@H](C)OC1=O [OSCILLAPEPTIN E] |  | 2640 nM |
